ChEMBL document CHEMBL6074625, “Thiazolidine-2,4-dione hybrids as dual alpha-amylase and alpha-glucosidase inhibitors: design, synthesis, in vitro and in vivo anti-diabetic evaluation” (RSC Med Chem, 2024)
Calls of active or inactive are those of the source. No cut-off for these calls is given here.

Legend:
INS1 = assay: Cytotoxicity against rat INS1 cells assessed as inhibition of cell viability at upto 100 uM incubated for 24 hrs by MTT assay; format: toxicity, cell-based; settings: ins1, 24 h
Summary of the method: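 INS-1 MTT run as for PANC-1: 20 × 10³ cells per well in triplicate, 24 h at 37 °C/5% CO₂, then 5–100 μM (7 levels) for another day. MTT (5 mg mL⁻¹ stock) 3 h, centrifugation, DMSO solubilisation 30 min in dark, absorbance at 570 nm.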

Rattus norvegicus [1] = species on record: Rattus norvegicus; assay: Anti-diabetic activity against STZ-induced diabetic Wistar rat model assessed as reduced necrosis in pancreatic tissue […] by H and E staining based analysis; format: functional, organism-based
Summary of the method: (§1)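 Pancreas, liver and kidney from STZ-diabetic rats treated as in the in vivo schedule. Sections stained with haematoxylin and eosin and examined by light microscopy at 40× (50 μm scale bar). Islet boundaries, β-cells, central vein, sinusoids, trabeculae, and tubular necrosis or swelling were scored.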

Rattus norvegicus [2] = assay: Antidiabetic activity against streptozotocin-induced Wistar rat assessed as decrease in total cholesterol at 10 mg/kg, po administered for 21 days measured on day 35; format: functional, organism-based; settings: time 35.0 day
Summary of the method: (§2)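 STZ-diabetic Wistar rats in six groups (normal, vehicle 0.5% CMC oral, STZ, STZ + test compounds, STZ + pioglitazone); oral treatment started day 14 after STZ on day 1. Markers measured in serum, pancreatic homogenate or whole blood, as named in each line. Groups compared by one-way ANOVA.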

Rattus norvegicus [3] = assay: Antidiabetic activity against STZ-induced oxidative stress in Wistar rats model assessed as increase GSH serum level at 10 mg/kg, po administered for 21 days measured on day 35 by absorbance based UV-spectroscopic analysis; format: functional, organism-based; settings: time 35.0 day; summary of the method: as §2
Rattus norvegicus [4] = assay: Antidiabetic activity against streptozotocin-induced Wistar rat assessed as increase BUN level in serum at 10 mg/kg, po administered for 21 days measured on day 35; format: functional, organism-based; settings: time 35.0 day; summary of the method: as §2
Rattus norvegicus [5] = species on record: Rattus norvegicus; assay: Anti-diabetic activity against STZ-induced diabetic Wistar rat model assessed as increase increase in number of basophils level; format: functional, organism-based; summary of the method: as §2
Rattus norvegicus [6] = assay: Antidiabetic activity against streptozotocin-induced Wistar rat assessed as increase in serum SGPT level at 10 mg/kg, po administered for 21 days measured on day 35; format: functional, organism-based; settings: time 35.0 day; summary of the method: as §2
Rattus norvegicus [7] = species on record: Rattus norvegicus; assay: Anti-diabetic activity against STZ-induced diabetic Wistar rat model assessed as increase beta-cells […] by H and E staining based analysis; format: functional, organism-based; summary of the method: as §1
Rattus norvegicus [8] = species on record: Rattus norvegicus; assay: Anti-diabetic activity against STZ-induced diabetic Wistar rat model assessed as increase increase in number of white blood cell count level; format: functional, organism-based; summary of the method: as §2
Rattus norvegicus [9] = species on record: Rattus norvegicus; assay: Anti-diabetic activity against STZ-induced diabetic Wistar rat model assessed as increase increase in number of total red blood cell count level; format: functional, organism-based; summary of the method: as §2
Rattus norvegicus [10] = assay: Antidiabetic activity against streptozotocin-induced Wistar rat assessed as increase in serum SGOT level at 10 mg/kg, po administered for 21 days measured on day 35; format: functional, organism-based; settings: time 35.0 day; summary of the method: as §2
Rattus norvegicus [11] = species on record: Rattus norvegicus; assay: Anti-diabetic activity against STZ-induced diabetic Wistar rat model assessed as reduced in swelling […] by H and E staining based analysis; format: functional, organism-based; summary of the method: as §1
Rattus norvegicus [12] = species on record: Rattus norvegicus; assay: Anti-diabetic activity against STZ-induced diabetic Wistar rat model assessed as clear boundaries in pancreatic islet […] by H and E staining based analysis; format: functional, organism-based; summary of the method: as §1
Rattus norvegicus [13] = assay: Antidiabetic activity against streptozotocin-induced Wistar rat assessed as increase in serum amylase level at 10 mg/kg, po administered for 21 days measured on day 35 by ELISA analysis; format: functional, organism-based; settings: time 35.0 day; summary of the method: as §2
Rattus norvegicus [14] = species on record: Rattus norvegicus; assay: Anti-diabetic activity against STZ-induced diabetic Wistar rat model assessed as increase in number of trabeculae cells […] by H and E staining based analysis; format: functional, organism-based; summary of the method: as §1
Rattus norvegicus [15] = species on record: Rattus norvegicus; assay: Anti-diabetic activity against STZ-induced diabetic Wistar rat model assessed as alteration in kidney morphology […] by H and E staining based analysis; format: functional, organism-based; summary of the method: as §1
Rattus norvegicus [16] = species on record: Rattus norvegicus; assay: Anti-diabetic activity against STZ-induced diabetic Wistar rat model assessed as improvement in pancreas islet morphology […] by H and E staining based analysis; format: functional, organism-based; summary of the method: as §1
Rattus norvegicus [17] = assay: Anti-diabetic activity against STZ-induced diabetic Wistar rat model assessed as decrease in dilatation of central vein at 10 mg/kg, po by H and E staining based analysis

Row | SMILES | Activity (INS1) | Activity (Rattus norvegicus [1]) | Activity (Rattus norvegicus [2]) | Activity (Rattus norvegicus [3]) | Activity (Rattus norvegicus [4]) | Activity (Rattus norvegicus [5]) | Activity (Rattus norvegicus [6]) | Activity (Rattus norvegicus [7]) | Activity (Rattus norvegicus [8]) | Activity (Rattus norvegicus [9]) | Activity (Rattus norvegicus [10]) | Activity (Rattus norvegicus [11]) | Activity (Rattus norvegicus [12]) | Activity (Rattus norvegicus [13]) | Activity (Rattus norvegicus [14]) | Activity (Rattus norvegicus [15]) | Activity (Rattus norvegicus [16]) | Activity (Rattus norvegicus [17])
1 | C#CCOc1ccc(/C=C2\SC(=O)N(Cc3cccc([N+](=O)[O-])c3)C2=O)cc1OCC | Non-toxic | Active | Active | Active | Active | Active | Active | Active | Active | Active | Active | Active | Active | inactive | Active |  |  | 
2 | C=CCOc1ccc(/C=C2\SC(=O)N(Cc3cccc([N+](=O)[O-])c3)C2=O)cc1OCC | Non-toxic |  | Active | Active | Active | Active | Active |  | Active | Active | Active |  |  | inactive |  | Active | Active | Active
